The record followed here is ChEMBL document CHEMBL4007505 (J Med Chem, 2017).

The source made the active and inactive calls. The calls are words filed in the database; no cut-off is given here.

In test [1] the target is T1, Sodium-dependent dopamine transporter (Homo sapiens, UniProt Q01959). The experiment in a line: Enhancing of [3H]WIN35,428 binding to recombinant human DAT expressed in HEK293 cell membranes at 10 uM pre-incubated for 10 mins before radioligand addition and measured 90 mins after radioligand addition by micro beta scintillation counting analysis relative to control.

Test [2] concerns the target T1, Sodium-dependent dopamine transporter. The experiment in a line: Inhibition of [3H]WIN35,428 binding to recombinant human DAT expressed in HEK293 cell membranes at 10 uM pre-incubated for 10 mins before radioligand addition and measured 90 mins after radioligand addition by micro beta scintillation counting analysis relative to control.
The target of test [3] is T2, Adenosine receptor A3 (Homo sapiens, UniProt P0DMS8).
T2 sequence (P0DMS8 whole entry): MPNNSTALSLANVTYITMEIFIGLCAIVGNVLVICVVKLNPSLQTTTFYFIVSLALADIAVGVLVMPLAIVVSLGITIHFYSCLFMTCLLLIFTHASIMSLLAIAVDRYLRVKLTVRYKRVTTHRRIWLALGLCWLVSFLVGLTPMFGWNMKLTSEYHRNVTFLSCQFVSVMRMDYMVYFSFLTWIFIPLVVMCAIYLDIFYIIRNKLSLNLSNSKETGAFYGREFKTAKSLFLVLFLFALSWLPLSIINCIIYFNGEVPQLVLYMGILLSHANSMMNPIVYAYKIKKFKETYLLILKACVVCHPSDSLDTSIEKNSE
The experiment in a line: Displacement of [125I]N6-(4-amino-3-iodobenzyl)adenosine-5'-N-methyluronamide from human A3AR expressed in HEK293T cells pre-incubated for 10 mins before radioligand addition and measured 90 mins after radioligand addition by micro beta scintillation counting analysis relative to control. Format: cell-based, HEK-293T. On the technique in general: Displacement assays read how much labelled ligand stays bound in the presence of the test substance.

Test [4] deals with T3, Adenosine receptor A3 (Mus musculus, UniProt Q61618).
T3 sequence (Q61618 whole entry): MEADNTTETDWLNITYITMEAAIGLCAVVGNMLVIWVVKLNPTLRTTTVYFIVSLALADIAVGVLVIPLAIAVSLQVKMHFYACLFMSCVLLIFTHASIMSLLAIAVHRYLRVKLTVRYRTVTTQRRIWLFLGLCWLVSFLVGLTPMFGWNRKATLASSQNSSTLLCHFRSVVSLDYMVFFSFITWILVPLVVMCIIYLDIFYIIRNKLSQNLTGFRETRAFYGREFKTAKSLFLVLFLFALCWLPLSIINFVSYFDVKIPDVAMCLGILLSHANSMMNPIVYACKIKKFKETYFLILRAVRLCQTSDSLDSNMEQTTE
Kind of test: Displacement of [125I]N6-(4-amino-3-iodobenzyl)adenosine-5'-N-methyluronamide from mouse A3AR expressed in HEK293T cells pre-incubated for 10 mins before radioligand addition and measured 90 mins after radioligand addition by micro beta scintillation counting analysis relative to control. Format: cell-based.

For test [5], the target named is T1, Sodium-dependent dopamine transporter. Kind of test: Enhancing of [125I]RTI-55 binding to recombinant human DAT expressed in HEK293 cell membranes preincubated for 10 mins followed by radioligand addition measured after 90 mins by micro beta scintillation counting analysis. Also noted: concentration or dose not given beside the values. The method in brief: (§1)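 Membranes of HEK-293 cells stably expressing hDAT, hNET or hSERT. […] Compound preincubated 10 min at room temperature, then [125I]23 (40-80 pM final) or [3H]26 (1-3 nM for DAT and NET, 10-13 nM for SERT) added. Incubated 90 min at room temperature in the dark, then filtered. EC50 or Ki; mean ± SEM.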

Test [6] shares this target. Kind of test: Enhancing of [3H]mazindol binding to recombinant human DAT expressed in HEK293 cell membranes preincubated for 10 mins followed by radioligand addition measured after 90 mins by micro beta scintillation counting analysis. Also noted: concentration or dose not given beside the values. The method in brief: as §1
Test [7] has as its target T4, Sodium-dependent noradrenaline transporter (Homo sapiens, UniProt P23975). Kind of test: Enhancing of [125I]RTI-55 binding to recombinant human NET expressed in HEK293 cell membranes preincubated for 10 mins followed by radioligand addition measured after 90 mins by micro beta scintillation counting analysis. Also noted: concentration or dose not given beside the values.

The target in test [8] is T1, Sodium-dependent dopamine transporter. Kind of test: Inhibition of recombinant human DAT expressed in HEK293 cell […] as reduction in [3H]-DA uptake incubated for 22 mins by micro beta scintillation counting analysis.
Test [9] has as its target T4, Sodium-dependent noradrenaline transporter. The experiment in a line: Inhibition of recombinant human NET expressed in HEK293 […] assessed as reduction in [3H]-norepinephrine uptake incubated for 22 mins by micro beta scintillation counting analysis.
The target in test [10] is T5, Sodium-dependent serotonin transporter (Homo sapiens, UniProt P31645). The experiment in a line: Enhancing of [125I]RTI-55 binding to recombinant human SERT expressed in HEK293 cell membranes preincubated for 10 mins followed by radioligand addition measured after 90 mins by micro beta scintillation counting analysis.
For test [11], the target named is T5, Sodium-dependent serotonin transporter. The experiment in a line: Enhancing of [3H]mazindol binding to recombinant human SERT expressed in HEK293 cell membranes preincubated for 10 mins followed by radioligand addition measured after 90 mins by micro beta scintillation counting analysis.
Target sequence in this assay (P31645 whole entry): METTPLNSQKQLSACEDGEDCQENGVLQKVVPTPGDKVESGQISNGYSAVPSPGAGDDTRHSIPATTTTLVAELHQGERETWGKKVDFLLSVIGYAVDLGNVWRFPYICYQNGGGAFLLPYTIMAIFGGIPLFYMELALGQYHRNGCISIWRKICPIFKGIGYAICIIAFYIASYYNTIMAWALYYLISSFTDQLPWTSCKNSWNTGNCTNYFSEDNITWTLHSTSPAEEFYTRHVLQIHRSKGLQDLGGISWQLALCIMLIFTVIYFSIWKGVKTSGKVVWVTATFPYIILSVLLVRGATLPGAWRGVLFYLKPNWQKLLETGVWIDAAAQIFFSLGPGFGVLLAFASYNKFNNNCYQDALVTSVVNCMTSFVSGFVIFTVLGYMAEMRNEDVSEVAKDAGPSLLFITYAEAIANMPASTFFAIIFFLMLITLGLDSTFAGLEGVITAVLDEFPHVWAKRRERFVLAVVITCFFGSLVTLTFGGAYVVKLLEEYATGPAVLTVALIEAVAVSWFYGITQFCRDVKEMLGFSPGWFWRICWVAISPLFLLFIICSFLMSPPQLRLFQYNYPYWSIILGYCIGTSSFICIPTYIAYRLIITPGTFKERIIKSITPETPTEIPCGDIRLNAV
The target in test [12] is T6, 5-hydroxytryptamine receptor 2C (Homo sapiens, UniProt P28335).
T6 sequence (P28335 whole entry): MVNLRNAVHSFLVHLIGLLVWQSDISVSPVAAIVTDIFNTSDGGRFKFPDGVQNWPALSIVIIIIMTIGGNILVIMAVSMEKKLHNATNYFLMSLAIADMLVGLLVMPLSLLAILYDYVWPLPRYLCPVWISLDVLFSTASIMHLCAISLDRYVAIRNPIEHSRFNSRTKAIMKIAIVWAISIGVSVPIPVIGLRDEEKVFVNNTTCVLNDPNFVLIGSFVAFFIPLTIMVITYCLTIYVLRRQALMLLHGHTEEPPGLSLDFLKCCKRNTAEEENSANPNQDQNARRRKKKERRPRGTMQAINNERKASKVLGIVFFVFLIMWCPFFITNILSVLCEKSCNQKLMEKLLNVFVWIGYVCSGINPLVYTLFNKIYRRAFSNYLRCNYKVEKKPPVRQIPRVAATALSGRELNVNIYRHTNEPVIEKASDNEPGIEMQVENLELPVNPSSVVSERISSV
Kind of test: Displacement of [3H]Mesulergine from human 5-HT2C receptor.

Test [13] addresses Alpha-2B adrenergic receptor (Homo sapiens, UniProt P18089). Kind of test: Displacement of [3H]Rauwolscine from human adrenergic alpha2B receptor.
The target of test [14] is T7, Alpha-2C adrenergic receptor (Homo sapiens, UniProt P18825).
T7 sequence (P18825 whole entry): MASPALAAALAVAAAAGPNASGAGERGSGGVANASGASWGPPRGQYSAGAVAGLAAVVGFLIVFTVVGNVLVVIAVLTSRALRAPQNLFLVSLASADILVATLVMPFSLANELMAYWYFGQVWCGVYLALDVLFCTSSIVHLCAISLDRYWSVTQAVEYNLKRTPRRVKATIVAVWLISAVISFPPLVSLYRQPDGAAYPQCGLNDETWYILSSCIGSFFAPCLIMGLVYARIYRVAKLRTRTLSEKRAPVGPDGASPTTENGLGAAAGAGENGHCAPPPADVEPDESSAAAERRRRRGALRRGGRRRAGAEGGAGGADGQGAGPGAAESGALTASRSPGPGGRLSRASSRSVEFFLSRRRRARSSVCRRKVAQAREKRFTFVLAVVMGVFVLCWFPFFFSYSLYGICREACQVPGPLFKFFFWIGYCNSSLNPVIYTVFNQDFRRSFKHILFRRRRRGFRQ
Kind of test: Displacement of [3H]Rauwolscine from human adrenergic alpha2C receptor.

T4 sequence (P23975 whole entry): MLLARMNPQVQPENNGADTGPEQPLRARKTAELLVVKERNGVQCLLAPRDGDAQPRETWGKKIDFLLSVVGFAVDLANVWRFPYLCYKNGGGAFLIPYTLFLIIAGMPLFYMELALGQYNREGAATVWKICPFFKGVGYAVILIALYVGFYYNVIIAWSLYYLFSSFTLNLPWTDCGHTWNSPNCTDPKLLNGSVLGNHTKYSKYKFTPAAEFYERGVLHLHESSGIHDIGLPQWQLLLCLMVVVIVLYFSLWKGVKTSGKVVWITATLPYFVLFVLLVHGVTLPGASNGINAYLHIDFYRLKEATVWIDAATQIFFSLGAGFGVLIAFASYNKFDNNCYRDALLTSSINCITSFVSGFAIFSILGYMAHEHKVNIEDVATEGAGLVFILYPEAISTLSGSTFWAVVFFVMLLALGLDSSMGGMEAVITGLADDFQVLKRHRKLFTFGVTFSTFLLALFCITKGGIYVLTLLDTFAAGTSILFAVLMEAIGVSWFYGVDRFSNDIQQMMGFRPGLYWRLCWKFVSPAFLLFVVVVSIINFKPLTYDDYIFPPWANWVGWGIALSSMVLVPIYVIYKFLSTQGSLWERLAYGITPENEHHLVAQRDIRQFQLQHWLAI
T1 sequence (Q01959 whole entry): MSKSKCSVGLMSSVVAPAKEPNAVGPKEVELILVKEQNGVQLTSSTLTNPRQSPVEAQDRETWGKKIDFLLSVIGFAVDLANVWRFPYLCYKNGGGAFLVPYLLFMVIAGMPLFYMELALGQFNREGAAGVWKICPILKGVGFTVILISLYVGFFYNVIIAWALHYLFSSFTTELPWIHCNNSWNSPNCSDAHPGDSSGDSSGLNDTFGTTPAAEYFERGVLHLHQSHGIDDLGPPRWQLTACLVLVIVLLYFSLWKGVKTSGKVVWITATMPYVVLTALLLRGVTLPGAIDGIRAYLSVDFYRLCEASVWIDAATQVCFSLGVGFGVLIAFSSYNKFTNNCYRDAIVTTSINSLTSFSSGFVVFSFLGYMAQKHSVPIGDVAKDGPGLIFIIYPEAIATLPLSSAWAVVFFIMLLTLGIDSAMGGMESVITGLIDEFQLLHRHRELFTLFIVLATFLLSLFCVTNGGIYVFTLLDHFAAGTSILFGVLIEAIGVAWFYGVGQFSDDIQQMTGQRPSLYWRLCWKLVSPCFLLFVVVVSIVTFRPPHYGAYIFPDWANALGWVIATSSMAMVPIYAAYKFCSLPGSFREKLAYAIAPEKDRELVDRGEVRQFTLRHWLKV
Alpha-2B adrenergic receptor, sequence (P18089 whole entry): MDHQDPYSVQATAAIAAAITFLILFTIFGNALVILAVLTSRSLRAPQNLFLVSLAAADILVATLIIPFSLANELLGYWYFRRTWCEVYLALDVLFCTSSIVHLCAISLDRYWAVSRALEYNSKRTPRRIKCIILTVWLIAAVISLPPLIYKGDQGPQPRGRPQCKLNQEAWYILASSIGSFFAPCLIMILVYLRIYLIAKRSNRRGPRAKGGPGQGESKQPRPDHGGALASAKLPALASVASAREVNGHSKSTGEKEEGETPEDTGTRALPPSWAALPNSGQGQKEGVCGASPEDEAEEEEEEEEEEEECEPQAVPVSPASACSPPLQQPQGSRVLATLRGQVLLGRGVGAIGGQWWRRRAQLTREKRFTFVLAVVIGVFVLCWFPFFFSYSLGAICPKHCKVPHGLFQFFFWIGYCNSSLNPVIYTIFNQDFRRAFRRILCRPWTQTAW

As usually defined, the Ki is the dissociation constant of the complex between target and ligand, obtained from inhibition or displacement. What is called EC50 is the concentration needed to bring the measured effect to its halfway point. Usually IC50 stands for the point on the concentration scale where inhibition reaches its midpoint. For `CNc1nc(C#Cc2ccc(Cl)s2)nc2c1ncn2[C@@H]1O[C@H](C(=O)OC)[C@@H](O)[C@H]1O`, the Activity in test [1] was 220%; in test [5] it was 312%; in test [6], 269%; in [7], 227%. The inhibition result in test [2] is “inactive”. Further, the inhibitory constant (Ki) at Adenosine receptor A3 [3] is 0.0115 µM; at Adenosine receptor A3 [4], 0.034 µM; in [12] it was 3.24 µM; in test [13], 5 to 10 µM; in [14], greater than 10 µM. In addition, the half-maximal effective concentration (EC50) in test [5] (read-out: EC50) was 0.127 µM; in test [6] (read-out: EC50) it was 0.86 µM; in test [7] (read-out: EC50), 1.52 µM; in test [10] (read-out: EC50) it was greater than 10 µM; in test [11] it was greater than 10 µM. In addition, the IC50 in test [8] was found to be 0.396 µM; in [9] it was 2.69 µM. Further, the result in test [10] was inactive.
